# Reference: ChEMBL document CHEMBL1926683, “Synthesis and anticancer activity of 4β-alkylamidochalcone and 4β-cinnamido linked podophyllotoxins as apoptotic inducing agents” (Eur J Med Chem, 2012)
# Columns and labels:
# Type in all cases: functional, cell-based
# HT-29 = assay: Anticancer activity against human HT-29 cells after 48 hrs by MTT assay; settings: HT-29, 48 h
# Procedure, shortened: (§1)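 MTT assay. Cells seeded at 1 × 10⁴/well in DMEM with 10% FBS and held 24 h at 37 °C in CO₂. Compounds were diluted in culture medium and added alongside vehicle controls, then incubated 48 h. MTT (5 mg/ml stock) was added for 4 h. Supernatant was removed, formazan dissolved in DMSO, and absorbance read at 540 nm.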
# A-375 = assay: Anticancer activity against human A375 cells after 48 hrs by MTT assay; settings: A-375, 48 h; procedure, shortened: as §1
# ACHN = assay: Anticancer activity against human ACHN cells after 48 hrs by MTT assay; procedure, shortened: as §1
# A549 = assay: Anticancer activity against human A549 cells after 48 hrs by MTT assay; settings: A549, 48 h; procedure, shortened: as §1
# MCF7 = assay: Anticancer activity against human MCF7 cells after 48 hrs by MTT assay; settings: MCF7, 48 h; procedure, shortened: as §1
SMILES,IC50 (HT-29),IC50 (A-375),IC50 (ACHN),IC50 (A549),IC50 (MCF7)
COc1ccc(C(=O)/C=C/c2ccc(OCC(=O)N[C@@H]3c4cc5c(cc4[C@@H](c4cc(OC)c(OC)c(OC)c4)[C@H]4C(=O)OC[C@@H]43)OCO5)c(OC)c2)cc1,16.9 µM,9.3 µM,16.1 µM,8.3 µM,16.2 µM
COc1cc([C@@H]2c3cc4c(cc3[C@@H](NC(=O)/C=C/c3ccc(Br)cc3)[C@H]3COC(=O)[C@H]23)OCO4)cc(OC)c1OC,19.2 µM,17.8 µM,14.3 µM,9.5 µM,11.2 µM
COc1cc([C@@H]2c3cc4c(cc3[C@@H](NC(=O)/C=C/c3ccc(F)cc3)[C@H]3COC(=O)[C@H]23)OCO4)cc(OC)c1OC,7.1 µM,9.5 µM,18.6 µM,6.8 µM,14.6 µM
COc1cccc(C(=O)/C=C/c2ccc(OCC(=O)N[C@@H]3c4cc5c(cc4[C@@H](c4cc(OC)c(OC)c(OC)c4)[C@H]4C(=O)OC[C@@H]43)OCO5)c(OC)c2)c1,8.1 µM,13.8 µM,13.8 µM,9.1 µM,21.8 µM
COc1cc(/C=C/C(=O)c2cc(OC)c(OC)c(OC)c2)ccc1OCCCCCC(=O)N[C@@H]1c2cc3c(cc2[C@@H](c2cc(OC)c(OC)c(OC)c2)[C@H]2C(=O)OC[C@@H]21)OCO3,12.1 µM,9.8 µM,19.5 µM,13.6 µM,10.2 µM
COc1cc(/C=C/C(=O)c2cc(OC)c(OC)c(OC)c2)ccc1OCC(=O)N[C@@H]1c2cc3c(cc2[C@@H](c2cc(OC)c(OC)c(OC)c2)[C@H]2C(=O)OC[C@@H]21)OCO3,9.54 µM,7.8 µM,8.51 µM,10.7 µM,14.9 µM
COc1ccc(/C=C/C(=O)N[C@@H]2c3cc4c(cc3[C@@H](c3cc(OC)c(OC)c(OC)c3)[C@H]3C(=O)OC[C@@H]32)OCO4)cc1,17.6 µM,19.1 µM,17.8 µM,7.7 µM,15.7 µM
COc1cc(/C=C/C(=O)N[C@@H]2c3cc4c(cc3[C@@H](c3cc(OC)c(OC)c(OC)c3)[C@H]3C(=O)OC[C@@H]32)OCO4)cc(OC)c1OC,8.34 µM,14 µM,13.1 µM,7.9 µM,17.7 µM
COc1cc(C(=O)/C=C/c2cccc(OCC(=O)N[C@@H]3c4cc5c(cc4[C@@H](c4cc(OC)c(OC)c(OC)c4)[C@H]4C(=O)OC[C@@H]43)OCO5)c2)cc(OC)c1OC,15.6 µM,18.2 µM,9.1 µM,16.8 µM,24.4 µM
O=C(O)/C=C/c1ccccc1 [CINNAMIC ACID],114 µM,64 µM,91 µM,87 µM,108 µM
COc1cc([C@@H]2c3cc4c(cc3[C@@H](NC(=O)/C=C/c3ccc([N+](=O)[O-])cc3)[C@H]3COC(=O)[C@H]23)OCO4)cc(OC)c1OC,18.1 µM,14.5 µM,12.8 µM,8.2 µM,10.1 µM
COc1cc(/C=C/C(=O)c2c(C)nc3ccccc3c2-c2ccccc2)ccc1OCC(=O)N[C@@H]1c2cc3c(cc2[C@@H](c2cc(OC)c(OC)c(OC)c2)[C@H]2C(=O)OC[C@@H]21)OCO3,7.75 µM,7.7 µM,15.7 µM,13.4 µM,11.2 µM
COc1ccc(C(=O)/C=C/c2ccc(OCCCCCC(=O)N[C@@H]3c4cc5c(cc4[C@@H](c4cc(OC)c(OC)c(OC)c4)[C@H]4C(=O)OC[C@@H]43)OCO5)c(OC)c2)cc1,16 µM,13 µM,10 µM,19 µM,12 µM
COc1ccc(/C=C/C(=O)c2cc(OC)c(OC)c(OC)c2)cc1OCCCCCC(=O)N[C@@H]1c2cc3c(cc2[C@@H](c2cc(OC)c(OC)c(OC)c2)[C@H]2C(=O)OC[C@@H]21)OCO3,6.47 µM,10.3 µM,13.4 µM,16.7 µM,12.6 µM
COc1cc(C(=O)/C=C/c2ccc(OCC(=O)N[C@@H]3c4cc5c(cc4[C@@H](c4cc(OC)c(OC)c(OC)c4)[C@H]4C(=O)OC[C@@H]43)OCO5)cc2)cc(OC)c1OC,12.4 µM,25.8 µM,10.2 µM,19.1 µM,24.2 µM
COc1cc([C@@H]2c3cc4c(cc3[C@@H](NC(=O)/C=C/c3ccc(Cl)cc3)[C@H]3COC(=O)[C@H]23)OCO4)cc(OC)c1OC,11.4 µM,5.7 µM,7.54 µM,8.8 µM,13.7 µM

SMILES,IC50 (HT-29),IC50 (A-375),IC50 (ACHN),IC50 (A549),IC50 (MCF7)
COc1cc(/C=C/C(=O)c2cccc([N+](=O)[O-])c2)ccc1OCCCCCC(=O)N[C@@H]1c2cc3c(cc2[C@@H](c2cc(OC)c(OC)c(OC)c2)[C@H]2C(=O)OC[C@@H]21)OCO3,8.75 µM,10.8 µM,11.9 µM,10.7 µM,18.1 µM
COc1cc(/C=C/C(=O)c2cccc([N+](=O)[O-])c2)ccc1OCC(=O)N[C@@H]1c2cc3c(cc2[C@@H](c2cc(OC)c(OC)c(OC)c2)[C@H]2C(=O)OC[C@@H]21)OCO3,8.41 µM,5.3 µM,13.2 µM,9 µM,6.7 µM
COc1cc(C(=O)/C=C/c2cccc(OCCCCCC(=O)N[C@@H]3c4cc5c(cc4[C@@H](c4cc(OC)c(OC)c(OC)c4)[C@H]4C(=O)OC[C@@H]43)OCO5)c2)cc(OC)c1OC,21.1 µM,11.5 µM,20.8 µM,14.7 µM,8.3 µM
COc1cc(/C=C/C(=O)c2c(C)nc3ccccc3c2C)ccc1OCC(=O)N[C@@H]1c2cc3c(cc2[C@@H](c2cc(OC)c(OC)c(OC)c2)[C@H]2C(=O)OC[C@@H]21)OCO3,12.3 µM,14.5 µM,10.8 µM,15.4 µM,13.8 µM
O=C(O)/C=C/c1ccc(C(F)(F)F)cc1,75 µM,91 µM,128 µM,56 µM,142 µM
COc1ccc(/C=C/C(=O)c2cc(OC)c(OC)c(OC)c2)cc1OCC(=O)N[C@@H]1c2cc3c(cc2[C@@H](c2cc(OC)c(OC)c(OC)c2)[C@H]2C(=O)OC[C@@H]21)OCO3,5.98 µM,11.5 µM,11.1 µM,11.7 µM,15.4 µM
COc1cc(/C=C/C(=O)c2ccc(F)cc2)ccc1OCCCCCC(=O)N[C@@H]1c2cc3c(cc2[C@@H](c2cc(OC)c(OC)c(OC)c2)[C@H]2C(=O)OC[C@@H]21)OCO3,11.7 µM,11.4 µM,9.3 µM,5.9 µM,15.8 µM
COc1cc([C@@H]2c3cc4c(cc3[C@@H](NC(=O)/C=C/c3ccc(Cl)c(Cl)c3)[C@H]3COC(=O)[C@H]23)OCO4)cc(OC)c1OC,21 µM,13.2 µM,17.7 µM,8.4 µM,20.1 µM
COc1cc(/C=C/C(=O)c2c(C)nc3ccccc3c2C)ccc1OCCCCCC(=O)N[C@@H]1c2cc3c(cc2[C@@H](c2cc(OC)c(OC)c(OC)c2)[C@H]2C(=O)OC[C@@H]21)OCO3,11.8 µM,10.3 µM,10.7 µM,10.6 µM,8.6 µM
COc1cc(/C=C/C(=O)c2c(C)nc3ccccc3c2-c2ccccc2)ccc1OCCCCCC(=O)N[C@@H]1c2cc3c(cc2[C@@H](c2cc(OC)c(OC)c(OC)c2)[C@H]2C(=O)OC[C@@H]21)OCO3,8.9 µM,6.8 µM,9.46 µM,7.7 µM,2.2 µM
COc1cc(C(=O)/C=C/c2ccc(OCCCCCC(=O)N[C@@H]3c4cc5c(cc4[C@@H](c4cc(OC)c(OC)c(OC)c4)[C@H]4C(=O)OC[C@@H]43)OCO5)cc2)cc(OC)c1OC,15.3 µM,18.4 µM,16.5 µM,21.5 µM,24.8 µM
COc1cc([C@@H]2c3cc4c(cc3[C@H](O)[C@H]3COC(=O)[C@H]23)OCO4)cc(OC)c1OC [PODOFILOX],0.78 µM,2.62 µM,2.12 µM,3.75 µM,1.18 µM
COc1cc(/C=C/C(=O)c2ccc(F)cc2)ccc1OCC(=O)N[C@@H]1c2cc3c(cc2[C@@H](c2cc(OC)c(OC)c(OC)c2)[C@H]2C(=O)OC[C@@H]21)OCO3,21.6 µM,12.2 µM,26.7 µM,26.4 µM,19.1 µM
COc1cccc2c1C(=O)c1c(O)c3c(c(O)c1C2=O)C[C@@](O)(C(=O)CO)C[C@@H]3O[C@H]1C[C@H](N)[C@H](O)[C@H](C)O1 [DOXORUBICIN],1.06 µM,5.51 µM,0.79 µM,2.18 µM,2.02 µM
COc1cccc(C(=O)/C=C/c2ccc(OCCCCCC(=O)N[C@@H]3c4cc5c(cc4[C@@H](c4cc(OC)c(OC)c(OC)c4)[C@H]4C(=O)OC[C@@H]43)OCO5)c(OC)c2)c1,11.9 µM,20.1 µM,13.7 µM,14.4 µM,17.5 µM
